Bioassay records: PubChem, several laboratories
Cl transport mod = KCC2 (human) Cl- transport modulation. Q9H2X9. KCC2 cells, thallium flux FluoZin-2 fluorescence. B-score of Tl+ flux slope (higher = more flux/activation; lower = inhibition) at 10 µM. 2.2% of 190,000 active. AID 1456;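 active = thallium flux slope and its plate-corrected score both differing from the plate sample mean at a set confidence after two filtering rounds, in either direction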;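 note: slope of fluorescence scaled to starting intensity during 10 to 20 s after thallium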
Target sequence (Q9H2X9 whole entry, looked up): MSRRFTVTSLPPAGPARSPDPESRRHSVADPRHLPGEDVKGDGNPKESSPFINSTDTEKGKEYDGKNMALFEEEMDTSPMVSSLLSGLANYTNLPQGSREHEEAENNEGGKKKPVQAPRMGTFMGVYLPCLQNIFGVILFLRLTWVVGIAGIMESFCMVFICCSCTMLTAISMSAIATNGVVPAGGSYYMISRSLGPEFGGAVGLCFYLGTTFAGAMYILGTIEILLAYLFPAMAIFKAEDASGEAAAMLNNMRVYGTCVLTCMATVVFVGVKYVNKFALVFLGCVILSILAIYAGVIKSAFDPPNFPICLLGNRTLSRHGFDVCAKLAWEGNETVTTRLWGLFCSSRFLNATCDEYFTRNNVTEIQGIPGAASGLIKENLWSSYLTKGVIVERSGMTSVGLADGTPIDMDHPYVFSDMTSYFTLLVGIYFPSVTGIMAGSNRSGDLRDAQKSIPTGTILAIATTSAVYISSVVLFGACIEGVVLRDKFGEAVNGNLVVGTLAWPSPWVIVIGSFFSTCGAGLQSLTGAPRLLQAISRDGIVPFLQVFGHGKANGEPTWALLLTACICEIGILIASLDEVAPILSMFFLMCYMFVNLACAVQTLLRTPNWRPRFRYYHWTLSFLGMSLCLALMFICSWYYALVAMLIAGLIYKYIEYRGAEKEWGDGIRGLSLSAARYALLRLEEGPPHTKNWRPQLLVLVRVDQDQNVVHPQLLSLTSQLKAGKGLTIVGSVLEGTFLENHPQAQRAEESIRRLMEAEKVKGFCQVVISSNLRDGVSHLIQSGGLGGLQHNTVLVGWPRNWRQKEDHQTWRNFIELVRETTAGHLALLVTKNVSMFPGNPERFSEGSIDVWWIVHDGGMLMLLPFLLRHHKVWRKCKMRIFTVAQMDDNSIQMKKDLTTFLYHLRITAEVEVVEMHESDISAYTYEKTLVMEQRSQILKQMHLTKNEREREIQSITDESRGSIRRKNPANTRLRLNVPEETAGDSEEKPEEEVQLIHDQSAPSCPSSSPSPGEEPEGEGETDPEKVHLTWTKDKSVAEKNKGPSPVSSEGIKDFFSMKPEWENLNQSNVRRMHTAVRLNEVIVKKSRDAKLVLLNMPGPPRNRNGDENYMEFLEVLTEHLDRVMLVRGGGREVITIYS
b-catenin transl = alters nuclear translocation of beta-catenin in HeLa cells; immunofluorescence imaging; nuclear translocation activity, % at 5 µM; 0.3% of 190,000 active; AID 1665;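 active = nuclear translocation activity above 50% at 5 µM, with a well cell count of 50 or more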;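 note: per-cell ratio of nuclear to cytoplasmic median beta-catenin stain intensity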
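Read-out: Nuclear/cytoplasmic beta-catenin signal ratio, % activation | Assay system: Human HeLa cell line | Times: 24 h compound exposure at 37°C, 5% CO2 | Signal: Fluorescence imaging of beta-catenin antibody stain plus DAPI | Dosing: 5 µM primary, 0.02–20 µM confirmation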
MT stabilizer = microtubule stabilization, imaging screen; HeLa tubulin immunostaining HCS, 24 h; share of cells brighter than vehicle mean+2SD; % tubulin-high responders, % at 10 µM; 0.83% of 200,000 active; AID 2205;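 active = plate Z-score above 3 for both tubulin-high and condensed-nucleus cell shares, with cell loss under 80%, at 10 µM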;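 note: anti alpha tubulin signal scored within the nucleus-defined area of each cell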
Pf gametocyte = P. falciparum stage V gametocyte viability inhibition. P. falciparum stage V gametocytes, ATP luminescence, 24 h. inhibition, % at 10.9 µM. 0.065% of 150,000 active;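 active = inhibition above the mean plus 3 SD of compounds within the control limits, set per campaign, cut at about 38% in these data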
WT yeast gro inh = growth inhibition of WT yeast, mitochondrial fusion screen | 2.1% of 190,000 active | inhibition, % at 10 µM | mitochondrial fusion phenotypic screen, WT strain; in the data active = inhibition above about 58%; tested in S. cerevisiae
Large screens that a line does not name were inactive. In the library only some 4% were active in any assay of this set; here they are far more common.

COc1ccccc1N(CC(=O)N1CCOCC1)S(C)(=O)=O	none (no result: Cl transport mod, b-catenin transl, MT stabilizer, WT yeast gro inh)
O=[N+]([O-])c1ccc(Nc2c3ccccc3nc3ccccc23)cc1	WT yeast gro inh 77
Cc1ccccc1C(=O)NC(C(N)=O)P(=O)(OC(C)C)OC(C)C (stereo unspecified)	none (no result: MT stabilizer, WT yeast gro inh)
Cn1nc(C(F)(F)F)c2cc(C(=O)Nc3ccc(C(F)(F)F)cc3)sc21	none (no result: MT stabilizer, WT yeast gro inh)
Cc1ccc(NC(=O)C2SC(=Nc3ccccc3)C(C(=O)Nc3ccc(Cl)cc3)=C2N)cc1 (stereo unspecified)	WT yeast gro inh 66.0 (no result: Pf gametocyte)
COc1ccc2nc(NCc3ccccc3)[nH]c2c1	MT stabilizer 43 (no result: Cl transport mod)
Fc1cccc(-c2cc3nc4c(c(NCc5ccco5)n3n2)CCCC4)c1	WT yeast gro inh 83 (no result: Pf gametocyte)
O=C(CSc1nc(-c2ccco2)cc(C(F)(F)F)n1)Nc1ccc2c(c1)OCO2	MT stabilizer 29 (no result: Pf gametocyte)
COCCCn1c(SCC(=O)NNC(=O)c2cccc(O)c2)nnc1-c1ccncc1	none
Cc1cc(O)c(/C=N/OCc2ccc(Cl)cc2Cl)c(=O)o1	none
COCCCNC(=O)[C@H](CSCc1ccccc1)N1Cc2ccccc2C1=O	none (no result: MT stabilizer, WT yeast gro inh)
COC(=O)c1cc2ccccc2c(-c2c(OC)c(C(=O)OC)cc3ccccc23)c1OC	WT yeast gro inh 72.3 (no result: b-catenin transl)
Cc1cccc(C(=O)NC(NCCc2ccccc2)C(Cl)(Cl)Cl)c1 (stereo unspecified)	WT yeast gro inh 59 (no result: Pf gametocyte)
CCOC(=O)CC(NC(=O)C1c2ccccc2Oc2ccccc21)c1ccccc1Cl (stereo unspecified)	none
Cc1ccc(SCC(=O)NCCc2ccc(F)cc2)cc1	none (no result: Cl transport mod, b-catenin transl, MT stabilizer, WT yeast gro inh)
C/C(=N\NC(=O)c1ccc(OC2OCCOC2Oc2ccc(C(=O)N/N=C(\C)c3ccncc3)cc2)cc1)c1ccncc1 (stereo unspecified)	none (no result: MT stabilizer, WT yeast gro inh)
CCOC(=O)N1CCC(NC(=O)c2cc(C(=O)Nc3ccc(OC)c(OC)c3)ccc2CO)CC1	none
O=C(NCCc1ccccc1)c1n[nH]c2ccccc12	none (no result: Pf gametocyte)
CC(NC(=S)NCCCN1CCOCC1)C1CC2CCC1C2 (stereo unspecified)	WT yeast gro inh 59.4
COc1cc(NC(=O)Cn2nc(C(F)(F)F)c(Br)c2C)cc([N+](=O)[O-])c1	none
O=C(CCC(=O)N1CCN(c2ccccn2)CC1)Nc1nnc(C(F)(F)F)s1	none (no result: MT stabilizer, WT yeast gro inh)
Cc1ccc(-n2c(CNc3cccc(Cl)c3)n[nH]c2=S)cc1	none (no result: Pf gametocyte)
CCOC(=O)N1CCN(S(=O)(=O)c2ccc(C)c(C)c2)CC1	WT yeast gro inh 81 (no result: Cl transport mod)
CC1(C)CC(C(CCN(Cc2ccccc2)C(=O)c2ccco2)c2ccc(F)cc2)CCO1 (stereo unspecified)	WT yeast gro inh 75
CN1/C(=C\C(=O)Nc2ccc(Br)cc2)C(C)(C)c2ccccc21	WT yeast gro inh 87.0
CNc1[nH]c(=O)[nH]c(=O)c1N=Nc1cc(Cl)ccc1Cl	none (no result: Cl transport mod, b-catenin transl, MT stabilizer, WT yeast gro inh)
O=C(NC1CC1)c1ccc2c(c1)C1C3CCC(C3)C1C(c1ccccc1)N2 (stereo unspecified)	WT yeast gro inh 71.2
COc1ccc(OC)c(CN2CCN(C(=O)c3ccco3)CC2)c1	none (no result: Cl transport mod, b-catenin transl, MT stabilizer, WT yeast gro inh)
CCC(C)[C@@H](CN)NCC1(c2ccccc2)CC1 (stereo partly specified)	none (no result: Cl transport mod, b-catenin transl, MT stabilizer, WT yeast gro inh)
NC(=O)c1cc(Br)cc2c3c([nH]c12)CCCC3	WT yeast gro inh 66 (no result: Cl transport mod, Pf gametocyte)
Cc1cccc(/C=C/c2nc3ccccc3c(=O)[nH]2)c1	MT stabilizer 26 (no result: Cl transport mod)
COC(=O)CSc1nc(N)c2c3c(sc2n1)C(c1ccccc1)SC(c1ccccc1)C3 (stereo unspecified)	WT yeast gro inh 67 (no result: Pf gametocyte)
COc1ccc(N2CCN(c3nc(Cl)nc(Nc4ccc(F)cc4)n3)CC2)cc1	none (no result: b-catenin transl, Pf gametocyte)
C1=C(CCNc2ncnc3c2[nH]c2ccccc23)CCCC1	WT yeast gro inh 87
Cc1ccc(C2CCN(C(=S)NC3CCCCC3)C2)cc1 (stereo unspecified)	WT yeast gro inh 66
CCOc1ccc2nc(/N=C/c3c(C)[nH]n(-c4ccc(C)cc4)c3=O)sc2c1	Cl transport mod 69
O=C(NCCCn1ccnc1)C(Cc1ccccc1)N1C(=O)c2ccccc2C1=O (stereo unspecified)	WT yeast gro inh 58
CC(C)n1c(O)c(N=Nc2ccc(Cl)nn2)c2ccccc21	Cl transport mod 10.5 (no result: Pf gametocyte)
COC(=O)Nc1nc(C)c(C(=O)c2ccccc2)s1	b-catenin transl 56 (no result: Pf gametocyte)
Cc1ccc(-c2nn(C)c(=O)c3ccccc23)cc1S(=O)(=O)NCCN1CCOCC1	none (no result: Cl transport mod, Pf gametocyte)
COc1ccc2nc(NC(=O)c3cccc(OCc4c(C)noc4C)c3)sc2c1	b-catenin transl 72, MT stabilizer 30, WT yeast gro inh 73 (no result: Pf gametocyte)
O=[N+]([O-])c1ccc(Nc2nc(NC3CCCCC3)nc(N3CCCC3)n2)cc1	WT yeast gro inh 77 (no result: Pf gametocyte)
COc1ccc2c(Cl)c(C(=O)N/N=C/c3c(C)[nH]c4ccccc34)sc2c1	b-catenin transl 78, MT stabilizer 22 (no result: Pf gametocyte)
COC(=O)c1c(NC(=O)CN2CCC3(O)CCCCC3C2c2ccccc2OC)sc(C)c1C (stereo unspecified)	WT yeast gro inh 73.3 (no result: Pf gametocyte)
Cc1ccc(CN2CCNC(=O)C2CC(=O)NCCCn2ncc3ccccc32)o1 (stereo unspecified)	none
CC(=O)C(C(C)=O)c1c(Cl)c(O)c(O)c2c(C(=O)c3ccccc3)coc12	Cl transport mod -5.3 (no result: Pf gametocyte)
Cc1ccc(S(=O)(=O)CNC(=S)c2cccc(Cl)c2)cc1	WT yeast gro inh 68.6
Cc1ccc(S(=O)(=O)N/N=C/c2ccc(OCC(=O)NC(C)C)cc2)cc1	none (no result: b-catenin transl, Pf gametocyte, WT yeast gro inh)
C/C(=N\NC(=O)CC1N=C(Cc2ccccc2)NNC1=O)c1ccc(Cl)cc1Cl (stereo unspecified)	MT stabilizer 22
CCC1(C)NC(=O)N(CC(=O)N2N=C(c3ccccc3)CC2c2ccc(OC)cc2)C1=O (stereo unspecified)	none
CCOc1ccc2nc(SC3CC(=O)N(c4ccc(C)cc4)C3=O)sc2c1 (stereo unspecified)	none (no result: Cl transport mod, Pf gametocyte)
CCOc1cc(S(=O)(=O)Nc2ccccc2CC)ccc1Cl	WT yeast gro inh 69
O=C1c2cccc(OCC(=O)N3CCCc4ccccc43)c2CCN1Cc1ccc(F)cc1	WT yeast gro inh 65.3 (no result: b-catenin transl, Pf gametocyte)
CC(C)(C)c1ccc(OCc2ccc(C(=O)N/N=C3\CC4CC=CC34)cc2)cc1 (stereo unspecified)	WT yeast gro inh 72
COc1cc(C(=O)NC(=S)Nc2ccc3c(c2)OCO3)cc(OC)c1OC	none (no result: MT stabilizer, WT yeast gro inh)
CCN1CCN(c2cc(C)c3cc(NC(=O)c4ccc(Br)o4)ccc3n2)CC1	MT stabilizer 25 (no result: Cl transport mod)
CCOP(=O)(c1ccc(N(C)C)cc1)C(O)c1ccccc1 (stereo unspecified)	none
COc1ccc(CCNC(=S)NC(=O)c2c(-c3ccccc3Cl)noc2C)cc1OC	none (no result: MT stabilizer, WT yeast gro inh)
CC(C)Cn1cc(Cl)c(=O)n(CC(C)C)c1=O	none
CCN(c1ccc(N=Cc2c(O)n(Cc3ccc(OC)cc3)c(=O)c3ccccc23)cc1)C(C)C	none
N#CC(c1ccc(Cl)cc1)(c1ncc(C(F)(F)F)cc1Cl)N1CCOCC1 (stereo unspecified)	WT yeast gro inh 69.9 (no result: Cl transport mod, b-catenin transl, Pf gametocyte)
CC(C)c1csc(CN2CCCC(CCC(=O)NCc3ccccc3F)C2)n1 (stereo unspecified)	MT stabilizer 25 (no result: Cl transport mod)
COc1ccc2nc(N3C(=O)/C(=C/c4ccccc4)NC3=S)sc2c1	Cl transport mod 76
Cc1cc(SCC(=O)NCCC2=CCCCC2)nc2ccccc12	WT yeast gro inh 69
N#Cc1ccc(C(=O)OCC(=O)Nc2ccc(S(N)(=O)=O)cc2)cc1	none (no result: MT stabilizer, WT yeast gro inh)
COc1ccc(C)cc1S(=O)(=O)N(C)CC(=O)N1CCN(c2ccccc2)CC1	none
Cc1n(-c2ccccc2)c2ccc(Cl)cc2[n+]1CCO	none
CCOCCn1c(N2CCN(c3ccc(OC)cc3)CC2)nc2c1c(=O)n(C)c(=O)n2C	none (no result: Pf gametocyte)
